The results in this text go back to ChEMBL document CHEMBL3352812, “Shogaol-huprine hybrids: dual antioxidant and anticholinesterase agents with β-amyloid and tau anti-aggregating properties” (Bioorg Med Chem, 2014).

A short description of one series: in vitro. The conditions noted are these: PAMPA. A general note: In PAMPA a lipid-coated filter parts donor from acceptor wells.
For series [1], the target named is T1, Cholinesterase (Homo sapiens, UniProt P06276). Nature of the series: Inhibition of human serum BChE using butyrylthiocholine iodide preincubated for 20 mins before substrate addition by Ellman method. The method in brief: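 Ellman spectrophotometric assay in 0.1 M phosphate buffer. Enzymes were human recombinant AChE and human serum BChE. Inhibitor (at least 10 increasing concentrations, in duplicate) was preincubated 20 min at 37 °C. Acetylthiocholine iodide (450 µM, AChE) or butyrylthiocholine iodide (300 µM, BChE) was then added and reacted 5 min at 37 °C, with absorbance read at 414 nm. The no-inhibitor control set 100% activity. IC50 came from non-linear regression, at least 4 experiments.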

Series [2] in a line: Antioxidant activity assessed as total polyphenolics measured as gallic acid equivalent after 30 mins by Folin-Ciocalteu assay. It is filed as physicochemical. The conditions noted are these: 0.5 h.
The nature of series [3]: Antioxidant activity assessed as ABTS free radical scavenging activity measured as trolox equivalent after 1 hr by spectrophotometry. It counts as physicochemical. The method in brief: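 ABTS radical cation generated by passing 5 mM ABTS stock through MnO2 and filtering; 245 µL radical solution added to 5 µL sample or trolox, stirred 30 s, kept dark 1 h, A734 read against MeOH blanks. Trolox calibration; expressed as µmol trolox/µmol compound; triplicate analyses, mean ± SEM of three experiments.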

For series [4], the target named is Microtubule-associated protein tau (Homo sapiens) (UniProt P10636). In words: Inhibition of aggregation of TAU (unknown origin) expressed in Escherichia coli BL21 (DE3) at 10 uM after 24 hrs by thioflavin S fluorescence assay. The method in brief:
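E. coli BL21(DE3) with pTARA (T7 RNA polymerase under pBAD) transformed with pRKT42 encoding four-repeat tau; overnight culture at 37 °C in M9 with 0.5% glucose, ampicillin 50 µg/mL, chloramphenicol 12.5 µg/mL. Th-S fluorescence at 455 nm (ex 375 nm) normalised to OD600, with induced untreated cells as 100%; mean ± SEM of four experiments.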

Series [5] addresses T2, Acetylcholinesterase (Homo sapiens, UniProt P22303). Nature of the series: Inhibition of human recombinant AChE using acetylthiocholine iodide as substrate preincubated for 20 mins before substrate addition by Ellman method.
The target of series [6] is Amyloid-beta precursor protein (Homo sapiens) (UniProt P05067). In words: Inhibition of aggregation of amyloid beta (1 to 42) (unknown origin) expressed in Escherichia coli BL21 (DE3) at 10 uM after 24 hrs by thioflavin S fluorescence assay. The method in brief:
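E. coli BL21(DE3) carrying Aβ42 plasmid grown overnight at 37 °C in LB with kanamycin 50 µg/mL; diluted into LB with kanamycin, 1 mM IPTG, compound in DMSO and Th-S, grown 24 h at 37 °C, 1400 rpm; DMSO-only negative control. Th-S emission 455 nm (ex 375 nm) normalised to OD600, induced untreated cells set as 100%; mean ± SEM of four experiments.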

The nature of series [7]: Antioxidant activity assessed as DPPH free radical scavenging activity measured as trolox equivalent after 30 mins by spectrophotometry. It counts as physicochemical. Further details: unit not given beside the values. The conditions noted are these: 0.5 h. The method in brief: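 Sample or trolox (5 µL) mixed with 250 µL methanolic DPPH (0.025 g/L), shaken, held in darkness 30 min, absorbance at 515 nm. Calibrated with trolox solutions; reported as µmol trolox/µmol compound; triplicate, mean ± SEM of three experiments.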
In general terms: DPPH is a stable violet radical that fades when it is reduced.

Series [8] addresses T1, Cholinesterase. In words: Inhibition of human serum BChE using butyrylthiocholine iodide at 10 uM preincubated for 20 mins before substrate addition by Ellman method.
Series [9] addresses T2, Acetylcholinesterase. In words: Inhibition of human recombinant AChE using acetylthiocholine iodide as substrate at 10 uM preincubated for 20 mins before substrate addition by Ellman method. On the technique in general: Ellman's reagent forms a yellow product with free thiols.

Broadly, the Papp is the rate of passage across a membrane or cell layer, normalised by area and donor concentration. The term IC50 denotes the midpoint of a concentration-inhibition curve. The term inhibition denotes the share of the control response that was lost under treatment.

Microtubule-associated protein tau (Homo sapiens), sequence (P10636 whole entry): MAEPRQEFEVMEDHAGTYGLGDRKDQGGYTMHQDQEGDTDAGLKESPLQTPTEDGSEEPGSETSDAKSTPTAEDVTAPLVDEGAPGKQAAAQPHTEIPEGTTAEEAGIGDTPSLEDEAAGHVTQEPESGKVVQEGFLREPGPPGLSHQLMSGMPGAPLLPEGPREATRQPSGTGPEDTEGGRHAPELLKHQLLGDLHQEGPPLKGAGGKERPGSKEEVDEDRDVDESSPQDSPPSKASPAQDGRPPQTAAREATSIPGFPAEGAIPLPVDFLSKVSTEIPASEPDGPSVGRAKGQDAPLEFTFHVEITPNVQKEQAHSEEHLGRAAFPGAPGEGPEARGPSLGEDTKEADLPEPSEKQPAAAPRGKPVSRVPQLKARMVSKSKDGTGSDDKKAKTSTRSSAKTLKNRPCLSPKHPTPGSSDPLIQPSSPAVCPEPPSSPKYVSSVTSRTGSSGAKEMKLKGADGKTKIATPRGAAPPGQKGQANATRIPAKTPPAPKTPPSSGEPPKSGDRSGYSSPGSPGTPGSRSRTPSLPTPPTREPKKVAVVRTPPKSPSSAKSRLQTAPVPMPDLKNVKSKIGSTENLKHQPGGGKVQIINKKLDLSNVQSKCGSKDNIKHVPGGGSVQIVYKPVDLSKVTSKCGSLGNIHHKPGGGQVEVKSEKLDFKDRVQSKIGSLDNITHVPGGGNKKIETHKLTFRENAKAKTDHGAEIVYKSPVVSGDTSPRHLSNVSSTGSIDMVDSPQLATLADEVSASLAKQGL
T1 sequence (P06276 whole entry): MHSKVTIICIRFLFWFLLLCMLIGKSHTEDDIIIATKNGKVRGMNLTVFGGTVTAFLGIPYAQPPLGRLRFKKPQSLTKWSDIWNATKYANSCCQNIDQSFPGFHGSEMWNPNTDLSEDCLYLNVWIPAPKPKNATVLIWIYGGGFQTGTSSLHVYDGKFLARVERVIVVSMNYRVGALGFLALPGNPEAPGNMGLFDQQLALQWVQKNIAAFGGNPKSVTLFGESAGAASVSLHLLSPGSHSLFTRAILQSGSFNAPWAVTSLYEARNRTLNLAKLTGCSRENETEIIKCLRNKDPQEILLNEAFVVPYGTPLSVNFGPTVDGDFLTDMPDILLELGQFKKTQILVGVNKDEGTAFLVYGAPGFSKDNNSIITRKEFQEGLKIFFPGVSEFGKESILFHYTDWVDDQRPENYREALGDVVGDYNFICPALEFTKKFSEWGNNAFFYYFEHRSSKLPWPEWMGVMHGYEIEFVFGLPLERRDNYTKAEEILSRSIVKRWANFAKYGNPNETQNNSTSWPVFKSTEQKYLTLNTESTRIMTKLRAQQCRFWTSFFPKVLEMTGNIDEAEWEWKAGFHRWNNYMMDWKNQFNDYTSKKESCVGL
Amyloid-beta precursor protein (Homo sapiens), sequence (P05067 whole entry): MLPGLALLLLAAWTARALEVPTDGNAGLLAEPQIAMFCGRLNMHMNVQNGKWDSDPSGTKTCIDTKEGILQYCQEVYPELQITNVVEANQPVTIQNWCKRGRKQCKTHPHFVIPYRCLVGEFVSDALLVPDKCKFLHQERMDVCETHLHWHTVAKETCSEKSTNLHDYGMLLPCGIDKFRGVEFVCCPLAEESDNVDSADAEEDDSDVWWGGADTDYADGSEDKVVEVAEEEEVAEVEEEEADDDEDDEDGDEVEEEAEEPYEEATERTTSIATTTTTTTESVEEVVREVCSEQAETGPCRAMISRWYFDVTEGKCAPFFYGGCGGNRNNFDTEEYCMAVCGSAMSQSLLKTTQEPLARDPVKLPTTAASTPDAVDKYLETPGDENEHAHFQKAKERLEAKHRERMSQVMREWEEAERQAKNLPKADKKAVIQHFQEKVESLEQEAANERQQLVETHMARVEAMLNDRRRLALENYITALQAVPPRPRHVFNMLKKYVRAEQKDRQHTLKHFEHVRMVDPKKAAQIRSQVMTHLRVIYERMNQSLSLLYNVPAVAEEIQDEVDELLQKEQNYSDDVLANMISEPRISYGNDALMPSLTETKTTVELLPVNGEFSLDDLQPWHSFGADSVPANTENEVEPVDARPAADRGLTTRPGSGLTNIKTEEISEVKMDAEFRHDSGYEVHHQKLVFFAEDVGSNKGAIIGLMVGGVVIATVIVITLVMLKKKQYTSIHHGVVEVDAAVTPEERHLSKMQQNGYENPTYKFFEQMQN
T2 sequence (P22303 whole entry): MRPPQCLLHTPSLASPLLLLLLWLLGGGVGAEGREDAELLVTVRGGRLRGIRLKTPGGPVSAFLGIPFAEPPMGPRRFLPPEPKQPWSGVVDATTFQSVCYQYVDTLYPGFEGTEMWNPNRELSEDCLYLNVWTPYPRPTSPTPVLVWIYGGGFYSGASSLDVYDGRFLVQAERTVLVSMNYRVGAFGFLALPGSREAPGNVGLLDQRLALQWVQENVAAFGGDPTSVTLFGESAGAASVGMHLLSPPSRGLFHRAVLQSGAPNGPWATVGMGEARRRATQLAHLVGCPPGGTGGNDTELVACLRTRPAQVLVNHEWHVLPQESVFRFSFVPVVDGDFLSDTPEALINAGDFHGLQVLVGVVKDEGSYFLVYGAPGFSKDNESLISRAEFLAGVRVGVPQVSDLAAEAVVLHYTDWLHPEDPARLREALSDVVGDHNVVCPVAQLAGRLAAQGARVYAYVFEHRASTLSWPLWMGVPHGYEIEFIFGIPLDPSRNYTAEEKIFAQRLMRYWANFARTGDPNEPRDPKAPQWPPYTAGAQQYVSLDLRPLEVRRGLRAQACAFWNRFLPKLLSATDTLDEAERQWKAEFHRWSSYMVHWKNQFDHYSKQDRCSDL

In “in vitro”, `COc1cc(CCC(=O)/C=C/c2ccc(CNc3c4c(nc5cc(Cl)ccc35)CC3CC(C)=CC4C3)cc2)cc(CN(C)C)c1O` (stereo not given) came in with an apparent permeability (Papp) of 8.4 ×10⁻⁶ cm/s. The values for the half-inhibitory concentration (IC50) against Cholinesterase [1] and on Acetylcholinesterase [5] were 181 nM and 21.1 nM, respectively. For the same molecule, the Activity in series [2] turned out to be 68.8 mgequiv/g; in series [3] it was 11.8; in series [7] it was 2.8. The inhibition in series [4] is 40.1%; in series [6], 53.9%.

In turn, `COc1cc(CCC(=O)/C=C/CCCNc2c3c(nc4cc(Cl)ccc24)CC2CC(C)=CC3C2)ccc1O` (stereo not given) had a Papp in “in vitro” of 11.7 ×10⁻⁶ cm/s. In addition, the values for the 50% inhibitory concentration (IC50) at Cholinesterase [1] and on Acetylcholinesterase [5] were 982 nM and 6.7 nM, respectively. Besides, the Activity was determined as 29.8 mgequiv/g in [2], 7.6 in series [3] and 6.6 in series [7]. Further, the results for the inhibition in [4] and in series [6] were 35.2% and 39.3%, respectively.

Take `CC1=CC2Cc3nc4cc(Cl)ccc4c(N)c3C(C1)C2` (stereo not given) [HUPRINE Y]: the Activity in series [2] is recorded as 10.2 mgequiv/g; in series [3], 2.6; in series [7] it was 1. In addition, the inhibition in [4] was 7.6%; in series [6], 8.9%.

Regarding `O=C(O)c1cc(O)c(O)c(O)c1` [GALLIC ACID], the Activity was determined as 1033 mgequiv/g in series [2], 18.6 in series [3] and 10.3 in series [7].

`COc1cc(CCC(=O)/C=C/c2ccc(CNc3c4c(nc5cc(Cl)ccc35)CC3CC(C)=CC4C3)cc2)ccc1O` (stereo not given): in the series “in vitro”, the Papp amounted to 6.5 ×10⁻⁶ cm/s. The figures for the IC50 at Cholinesterase [1] and at Acetylcholinesterase [5] were 742 nM and 18.3 nM, respectively. Also, the Activity in [2] is 50 mgequiv/g; in [3] it was 10.5; in series [7] it was 8.8. For the same molecule, the inhibition in series [4] is 51%; in series [6], 70.6%.

As to `CCCCC/C=C/C(=O)CCc1ccc(O)c(OC)c1` [SHOGAOL], the inhibition was 6% against Cholinesterase [8], 28% at Acetylcholinesterase [9], 9.2% in series [4] and 10.5% in series [6]. In “in vitro”, the apparent permeability coefficient (Papp) worked out at 14.7 ×10⁻⁶ cm/s. Further, the Activity was 384 mgequiv/g in series [2], 26.2 in series [3] and 12.2 in [7].
